Measured values reported in ChEMBL document CHEMBL2424587, “Antiproliferative activity of abietane diterpenoids against human tumor cells” (J Nat Prod, 2013).
Activity calls are given as the source filed them. No cut-off for these calls is given here.

How the values were obtained:
U-937 [1] = assay: Cytotoxicity against human U937 cells after 72 hrs by MTT assay; format: functional, cell-based; settings: U-937, 72 h
How it was run: (§1)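 MTT assay: 1 × 10^4 exponentially growing cells per well incubated 72 h over a range of compound concentrations; MTT 0.5 mg/mL for 4 h at 37 °C, then 10% SDS in 0.05 M HCl overnight at room temperature in the dark; absorbance at 570 nm. Leukemia and SK-MEL-1 lines grown in RPMI 1640, MCF-7 in DMEM, both with 10% heat-inactivated FBS. IC50 given as mean ± SEM of 3–5 independent experiments, each in triplicate.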

HL-60 [2] = assay: Induction of apoptosis in human HL60 cells assessed as procaspase-4 cleavage at 3 uM after 24 hrs by immunoblotting analysis; format: functional, cell-based
How it was run: (§2)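 HL-60 cells treated 24 h with 3 μM; immunoblots of lysates probed with antibodies that recognize both pro-caspases and cleaved caspases, and for PARP.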

HL-60 [3] = assay: Induction of apoptosis in human HL60 cells assessed as release of AIF to cytosolic fraction by Western blotting analysis; format: functional, cell-based
HL-60 [4] = assay: Induction of apoptosis in human HL60 cells assessed as DNA fragmentation at 3 uM after 24 hrs by […]; format: functional, cell-based
HL-60 [5] = assay: Induction of apoptosis in human HL60 cells assessed as early apoptotic cells at 3 uM after 24 hrs by AnnexinV-FITC/propidium iodide staining-based flow cytometry (reference value: 1.6%); format: functional
How it was run: (§3)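 HL-60 cells given 3 μM for 24 h, stained with annexin V-FITC and propidium iodide, and analysed by flow cytometry; annexin+/PI− cells scored as early apoptotic and double-positive cells as late; three separate experiments.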

HL-60 [6] = assay: Induction of apoptosis in human HL60 cells assessed as nuclear chromatin fragmentation after 6 hrs by Hoechst 33258 staining-based fluorescence microscopy; format: functional, cell-based
HL-60 [7] = assay: Induction of apoptosis in human HL60 cells assessed as procaspase-9 cleavage at 3 uM after 24 hrs by immunoblotting analysis; format: functional, cell-based; how it was run: as §2
HL-60 [8] = assay: Induction of apoptosis in human HL60 cells assessed as nuclear chromatin condensation after 6 hrs by Hoechst 33258 staining-based fluorescence microscopy; format: functional, cell-based
HL-60 [9] = assay: Induction of apoptosis in human HL60 cells assessed as procaspase-6 cleavage at 3 uM after 24 hrs by immunoblotting analysis; format: functional, cell-based; how it was run: as §2
HL-60 [10] = assay: Induction of apoptosis in human HL60 cells assessed as reduction in mitochondrial membrane potential at 3 uM after 24 hrs by JC-1 staining-based flow cytometry; format: functional, cell-based
How it was run: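 ΔΨm in HL-60 cells after 24 h at 3 μM assessed by JC-1 fluorescence on flow cytometry; two separate experiments, each in triplicate.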

HL-60 [11] = assay: Induction of apoptosis in human HL60 cells assessed as externalization of phosphotidylserine at 3 uM after 24 hrs by AnnexinV-FITC/propidium iodide staining-based flow cytometry; format: functional, cell-based; how it was run: as §3
HL-60 [12] = assay: Induction of apoptosis in human HL60 cells assessed as release of Smac/DIABLO to cytosolic fraction by Western blotting analysis; format: functional, cell-based
HL-60 [13] = assay: Induction of apoptosis in human HL60 cells assessed as procaspase-8 cleavage at 3 uM after 24 hrs by immunoblotting analysis; format: functional, cell-based; how it was run: as §2
HL-60 [14] = assay: Induction of apoptosis in human HL60 cells assessed as procaspase-3 cleavage at 3 uM after 24 hrs by immunoblotting analysis; format: functional, cell-based; how it was run: as §2
MOLT-3 = assay: Cytotoxicity against human MOLT3 cells after 72 hrs by MTT assay; format: functional, cell-based; settings: MOLT-3, 72 h; how it was run: as §1
HL-60 [15] = assay: Induction of apoptosis in human HL60 cells using DEVD-pNA as substrate assessed as caspase-3/7 activation at 3 uM after 24 hrs relative to control; format: functional
How it was run: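 HL-60 cells treated with 3 μM diterpene for 24 h. Lysates were assayed for cleavage of chromogenic tetrapeptide substrates DEVD-pNA (caspase-3/7), IETD-pNA (caspase-8) and LEHD-pNA (caspase-9). Activity is expressed as n-fold over untreated control. Mean ± SE of three independent experiments, each in triplicate.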

HL-60 [16] = assay: Induction of apoptosis in human HL60 cells at 3 uM after 24 hrs by flow cytometry in presence of Z-VAD-FMK; format: functional, cell-based
How it was run: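 HL-60 cells pretreated with pancaspase inhibitor Z-VAD-FMK (100 μM), then given diterpene (3 μM) for 24 h. Hypodiploid (sub-G1) apoptotic cells were counted by flow cytometry. Mean ± SE of three independent experiments, each in triplicate.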

HL-60 [17] = assay: Induction of apoptosis in human HL60 cells assessed as release of cytochrome c to cytosolic fraction by Western blotting analysis; format: functional, cell-based
HL-60 [18] = assay: Induction of apoptosis in human HL60 cells assessed as PARP cleavage at 3 uM after 24 hrs by immunoblotting analysis; format: functional, cell-based; how it was run: as §2
MCF7 = assay: Cytotoxicity against human MCF7 cells after 72 hrs by MTT assay; format: functional, cell-based; settings: MCF7, 72 h; how it was run: as §1
HL-60 [19] = assay: Cell cycle arrest in human HL60 cells assessed as accumulation at S phase at 3 uM after 24 hrs by […]propidium iodide staining-based flow cytometry (reference value: 32%); format: functional
HL-60 [20] = assay: Cytotoxicity against human HL60 cells overexpressing Bcl-XL protein after 72 hrs by MTT assay; format: functional, cell-based; settings: HL-60, 72 h
HL-60 [21] = assay: Cytotoxicity against human HL60 cells overexpressing neomycin-resistant gene after 72 hrs by MTT assay; format: functional, cell-based
PBMC = assay: Cytotoxicity against human PBMC cells up to 3 uM after 24 hrs by MTT assay; format: cell-based
How it was run: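 PBMC from heparinized blood of healthy volunteers, isolated on Ficoll-Paque, cultured in parallel with HL-60 cells for 24 h at the stated concentrations; viability measured by MTT; Student's t-test versus untreated control.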

HL-60 [22] = assay: Induction of ROS-mediated cell death in human HL60 cells preincubated for 2 hrs in presence of NAC; format: functional, cell-based
How it was run: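 Antioxidant test in HL-60 cells: NAC 10 mM added with the diterpene, or NAC and diterpene preincubated together for 2 h before addition to cells; cell death then measured.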

SK-MEL-1 = assay: Cytotoxicity against human SK-MEL-1 cells after 72 hrs by MTT assay; format: functional, cell-based; settings: SK-MEL-1, 72 h; how it was run: as §1
HL-60 [23] = assay: Cell cycle arrest in human HL60 cells assessed as accumulation at Sub-G1 phase at 3 uM after 24 hrs by […]propidium iodide staining-based flow cytometry (reference value: 4%); format: functional
HL-60 [24] = assay: Induction of apoptosis in human HL60 cells assessed as late apoptotic cells at 3 uM after 24 hrs by AnnexinV-FITC/propidium iodide staining-based flow cytometry (reference value: 3.1%); format: functional; how it was run: as §3
HL-60 [25] = assay: Cytotoxicity against human HL60 cells after 72 hrs by MTT assay; format: functional, cell-based; settings: HL-60, 72 h; how it was run: as §1
U-937 [26] = assay: Cytotoxicity against human U937 cells overexpressing Bcl-2 protein after 72 hrs by MTT assay; format: functional, cell-based; settings: U-937, 72 h
HL-60 [27] = assay: Induction of apoptosis in human HL60 cells assessed as reduction in mitochondrial membrane potential at 3 uM after 24 hrs by JC-1 staining-based flow cytometry in presence of bongkrekic acid; format: functional, cell-based
How it was run: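 HL-60 cells exposed to 3 μM diterpene for 24 h alongside permeability transition pore inhibitors cyclosporin A (25 μM, 24 h) or bongkrekic acid (25−50 μM, 24 h). Apoptosis was scored by flow cytometry. Mitochondrial membrane potential was read by JC-1 fluorescence on flow cytometry.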

HL-60 [28] = assay: Induction of apoptosis in human HL60 cells assessed as hypodiploid cells at 3 uM after 24 hrs by flow cytometry (reference value: 4.4 +/- 0.8%); format: functional

SMILES | IC50 (U-937 [1]) [µM] | Activity (HL-60 [2]) | Activity (HL-60 [3]) | Activity (HL-60 [4]) | Activity (HL-60 [5]) [%] | Activity (HL-60 [6]) | Activity (HL-60 [7]) | Activity (HL-60 [8]) | Activity (HL-60 [9]) | Activity (HL-60 [10]) | Activity (HL-60 [11]) | Activity (HL-60 [12]) | Activity (HL-60 [13]) | Activity (HL-60 [14]) | IC50 (MOLT-3) [µM] | fold change (FC) (HL-60 [15]) | Activity (HL-60 [16]) | Activity (HL-60 [17]) | Activity (HL-60 [18]) | IC50 (MCF7) [µM] | also measured
CC(=O)O[C@H]1C2=C(C(=O)C(OC(=O)c3ccc(Cl)cc3)=C(C(C)C)C2=O)[C@@]2(C)CCCC(C)(C)[C@@H]2[C@@H]1O | 1.1 | Active | Active | Active | 28.8 | Active | Active | Active | inactive | Active | Active | Active | Active | Active | 1.4 | 2 | Active | Active | Active | 2.9 | Activity (HL-60 [19]): 23%; IC50 (HL-60 [20]): 2.2 µM; Activity (HL-60 [21]): Active; Activity (PBMC): Non-toxic; Activity (HL-60 [22]): inactive; IC50 (SK-MEL-1): 4 µM; Activity (HL-60 [23]): 32%; Activity (HL-60 [24]): 28.8%; IC50 (HL-60 [25]): 2.4 µM; IC50 (U-937 [26]): 1.1 µM; Activity (HL-60 [27]): Active; Activity (HL-60 [28]): 40.4%
COc1ccc(C(=O)OC2=C(C(C)C)C(=O)C3=C(C2=O)[C@@]2(C)CCCC(C)(C)[C@@H]2[C@H](O)[C@H]3OC(C)=O)cc1 | 1.4 | Active | Active | Active | 30.2 | Active | Active | Active | inactive | Active | Active | Active | Active | Active | 1.5 | 2 | Active | Active | Active | 3.1 | Activity (HL-60 [19]): 21%; IC50 (HL-60 [20]): 2.9 µM; Activity (HL-60 [21]): Active; Activity (PBMC): Non-toxic; Activity (HL-60 [22]): inactive; IC50 (SK-MEL-1): 7.2 µM; Activity (HL-60 [23]): 28%; Activity (HL-60 [24]): 30.2%; IC50 (HL-60 [25]): 2.7 µM; IC50 (U-937 [26]): 2.1 µM; Activity (HL-60 [27]): Active; Activity (HL-60 [28]): 34.5%
CC(=O)O[C@H]1C2=C(C(=O)C(OC(=O)c3ccccc3)=C(C(C)C)C2=O)[C@@]2(C)CCCC(C)(C)[C@@H]2[C@@H]1OC(=O)c1ccccc1 | 1.8 | Active | Active | Active | 20.7 | Active | Active | Active | Active | Active | Active | Active | Active | Active | 6.9 | 2 | Active | Active | Active | 25.5 | Activity (HL-60 [19]): 16%; IC50 (HL-60 [20]): 1.1 µM; Activity (HL-60 [21]): Active; Activity (PBMC): Non-toxic; Activity (HL-60 [22]): inactive; IC50 (SK-MEL-1): 3.1 µM; Activity (HL-60 [23]): 40%; Activity (HL-60 [24]): 20.7%; IC50 (HL-60 [25]): 3.6 µM; IC50 (U-937 [26]): 0.6 µM; Activity (HL-60 [27]): Active; Activity (HL-60 [28]): 48%
